The list is not random: actives were taken first. Their share in the collection is about 11%.
Htt clearance – mutant huntingtin protein clearance. HeLa Exon1htt(103Q)mCFP, aggregate imaging; zero = plate's median compound well. actives 0.42% (n = 47,000). inhibition, % at 1.5 µM. AID 853;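 active means inhibition of aggregate fluorescence above about 70%, also judged a hit by eye on the cell image, limit read from the data, passing the limit was not always enough; inconclusive means no rule stated for this call; inactive means not judged a hit on image review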;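 further: cells exposed to compound for three days before fixation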
RORa activator – RORA (human) activation. CHO-K1 Gal4-RORA LBD luciferase reporter, luminescence; percent increase over mock-subtracted basal signal. activation, % at 10 µM. actives 1.5% (n = 65,000). AID 560;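 active means activation above the mean of all tested compounds plus 3 SD, cut at about 49% in these data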;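 further: 0% = DMSO-treated RORA cells and 100% = added signal equal to DMSO minus mock-transfected cells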
SF1 activator – SF-1 (human) activation; activation, % at 10 µM; AID 522; actives 1.9% (n = 65,000); CHO-K1 Gal4-SF-1 LBD luciferase reporter; % increase over DMSO SF-1-specific signal; Q13285;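 active means activation above the mean activation of all tested compounds plus 3 SD, cut at about 50% in these data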
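Test system: transient Gal4-SF-1 LBD reporter, CHO-K1; Amount: 4,000 CHO-K1 cells per well; Doses: 10 µM only; Timing: compound exposure 20 h at 37 °C; Signal: luciferase light emission; Read-out basis: percent activation relative to DMSO median and mock-transfected background; Control set: DMSO negative control and −SF1 background wells; Replicates: one test per compound.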
M1 antag – antagonists of rat M1 muscarinic receptor; P08482; CHO-M1 cells, Fluo-4 calcium, ACh EC80 antagonist mode; hits give low values; B-score at 10 µM; actives 3.4% (n = 64,000);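 active means calcium fluorescence response, raw or row-and-column corrected B-score, differing from the plate sample mean either way at a set confidence level, mostly lower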
M1 ag – agonists of M1 muscarinic receptor | CHO-M1 cells, Fluo-4 calcium fluorescence, agonist mode; hits give high values | B-score at 10 µM | actives 3% (n = 64,000) | AID 626;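 active means fluorescence rise, raw or as B-score row- and column-corrected plate score, outside the 99.7% band of its plate's samples, either direction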
D1 allo mod – allosteric modulators of human D1 dopamine receptor; P21728; actives 5.9% (n = 58,000); AID 641; HEK293 D1, CRE-luciferase, dopamine EC30 potentiation; actives deviate in either direction; B-score at 10 µM;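 active means luminescence count or its row- and column-corrected plate score outside the 99.7% band of the plate's sample wells, on either side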
Target sequence (P21728 whole entry, looked up): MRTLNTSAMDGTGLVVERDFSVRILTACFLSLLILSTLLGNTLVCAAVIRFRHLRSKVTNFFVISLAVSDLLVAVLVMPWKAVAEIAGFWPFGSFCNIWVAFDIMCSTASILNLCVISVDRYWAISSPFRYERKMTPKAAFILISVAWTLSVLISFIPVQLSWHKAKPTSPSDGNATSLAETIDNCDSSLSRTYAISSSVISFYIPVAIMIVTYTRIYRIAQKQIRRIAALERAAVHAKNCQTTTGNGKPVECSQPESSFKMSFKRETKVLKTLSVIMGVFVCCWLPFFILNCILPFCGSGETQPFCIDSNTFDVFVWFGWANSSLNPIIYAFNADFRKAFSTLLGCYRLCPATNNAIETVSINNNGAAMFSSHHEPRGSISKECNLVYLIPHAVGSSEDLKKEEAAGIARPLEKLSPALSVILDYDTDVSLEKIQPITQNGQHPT
* = called active by the depositor; ? = inconclusive; nt = not tested or not shown.

SMILES	Htt clearance	RORa activator	SF1 activator	M1 antag	M1 ag	D1 allo mod
COc1ccc(N2C(=O)C3CCCN3C2c2ccccc2Cl)cc1 (centres undefined)	-234	0	1	-1	0.032	-0.24
CSc1ccc(-c2nnn(Cc3ccccn3)n2)cc1	nt	56*	57*	-0.52	-0.26	-0.69
O=C(CCN1CCN(CCO)CC1)Nc1ccc(OCc2ccccc2)cc1	nt	16	-7	-0.22	-0.25	0.33
Cc1cccc(-c2nc3ccccc3c3nncn23)c1	3	29	-5	0.57	-0.23	14*
CCCN1CNC(=S)N(c2cc(C)ccc2C)C1	-6	nt	nt	nt	nt	nt
CCc1ccccc1S(=O)(=O)Cc1ccc(C(=O)N2CCN(c3ccccn3)CC2)o1	-134	3	-5	-0.025	2.8	-0.27
COCc1cc(C)nc(SCC(=O)N2CCC(C)CC2)c1C#N	-42	-1	-8	0.23	-0.13	0.9
c1cnc(N2CCN(c3ncnc4c3oc3ccccc34)CC2)nc1	nt	-10	-13	-1.5	3.2*	4.4
Cc1n(CC(O)COC2CCCCC2)c2ccccc2[n+]1C (centres undefined)	-26	nt	nt	nt	nt	nt
COC(=O)c1cc(CSc2nnc(-c3ccccc3)c(-c3ccccc3)n2)oc1C	-27	-11	-3	-0.012	-0.027	-0.2
COCCOC(=O)C1=C(C)N=C2SCCC(=O)N2C1c1cccc(Br)c1 (centres undefined)	nt	1	3	0.091	-0.025	-0.78
CCc1ccc(-c2nc(CN3CCC(C(=O)NCCN(CC)c4ccccc4)CC3)c(C)o2)cc1	nt	-24	-7	0.46	1.1	-1.4
Cc1ccc(N2CN=c3s/c(=C\c4ccccn4)c(=O)n3C2)cc1	28	-23	5	0.15	-0.05	-1.6
Cc1ccc(C(=O)CSc2ccccn2)cc1	36	34	84*	-0.64	0.17	-1.3
O=S(=O)(O)c1nnc2sc3ccccc3n12	-48	13	-9	0.015	-0.46	0.33
CCCn1c(=O)c2ccccc2n2c(SCC(=O)c3ccc(F)cc3)nnc12	nt	-5	2	-0.48	-0.32	-0.03
CCSc1nc2sc3c(c2c(=O)n1C1CCCCC1)CCN(C)C3	nt	-23	14	-2.3*	-0.89	nt
O=C(OCc1nnc(-c2ccccc2)o1)c1ccc(S(=O)(=O)NCc2ccco2)cc1	71*	-19	-2	0.099	-0.86	-0.06
c1coc(-c2nc3nc4ccccc4nc3n2-c2ccc3c(c2)OCCO3)c1	nt	11	24	-0.24	3.5	nt
COc1ccc(CNC(=O)c2cc(-c3cccs3)on2)cc1	-16	-3	7	-0.0029	-0.12	-0.02
CCOC(=O)Cc1csc(NS(=O)(=O)Cc2ccccc2)n1	nt	-1	15	2.6*	-0.25	-0.0044
Cc1cccc(N(C)S(=O)(=O)c2ccc3[nH]c(=O)c(=O)[nH]c3c2)c1	-32	-2	18	0.04	-1.8	-0.74
O=C(O)C1C2C=CC(C2)C1C(=O)NCc1ccccn1 (centres undefined)	nt	4	9	2.7*	0.7	-0.66
CC(=O)Nc1cnc(NC(=O)c2cccc(F)c2)cc1C	nt	22	76*	1.2	-0.069	nt
Cc1ccc(-n2c(-c3ccncc3)nnc2-c2cccs2)cc1	53	4	2	0.91	0.97	7*
SMILES	Htt clearance	RORa activator	SF1 activator	M1 antag	M1 ag	D1 allo mod
Cc1ccccc1CS(=O)(=O)CCC(=O)NCCN1CCN(c2cccc(Cl)c2)CC1	-14	11	-9	-0.31	0.15	-3.6*
Cn1c(-c2ccc(F)cc2)cnc1NCc1cccc(F)c1	13	nt	nt	nt	nt	nt
O=C(Nc1cccc(NC(=O)C2CC3CCCC(C2)C3=O)n1)C1CC2CCCC(C1)C2=O (centres undefined)	4	-11	-1	-0.36	-0.068	-0.17
O=S(=O)(Cc1ccccc1)N1CCc2ccccc21	nt	-6	-5	-0.19	8.3*	-0.51
O=C(NCCSCc1ccco1)Nc1ccc(Cl)cc1	nt	46	65*	0.52	-0.25	-0.24
CC(C)NC(=O)c1ccccc1NC(=O)CCc1ccccc1	17	nt	nt	nt	nt	nt
CCOC(=O)c1cnn(-c2ccccc2)c1-n1cccc1C(=O)C(=O)Nc1ccccc1	62	nt	nt	nt	nt	nt
Cc1ccc(NC(=O)NC2=N/C(=C(/C#N)C(=O)N3CCCC3)c3ccccc32)cc1	nt	-11	-6	0.24	1.7	-3.8*
COc1ccc(S(=O)(=O)NC(CC(=O)NCc2ccco2)c2ccco2)cc1 (centres undefined)	-84	0	0	0.19	0.51	0.61
CC1c2nc3ccccc3n2C(CC(=O)NCc2ccccn2)C(=O)N1Cc1ccccc1 (centres undefined)	nt	-15	7	0.38	-0.75	-0.4
CN(C)S(=O)(=O)N1CCc2ccccc21	-22	-7	-16	0.2	-0.092	0.22
CCN(CC)C(=O)Nc1cnc2ccccc2c1	-6	41	13	0.066	-0.55	0.33
COC(=O)c1nnn(CC(=O)Nc2cccc(Cl)c2C)c1C(=O)OC	nt	-9	1	-0.65	-0.69	-0.49
O=C1c2cccnc2C(=O)N1Cc1ccccc1	nt	-2	-3	0.35	-0.13	3.6
CCN1CC=C2C(C#N)=C(N)C(C#N)(C#N)C(c3cc(Cl)ccc3Cl)C2C1 (centres undefined)	-358	2	12	0.4	35*	-1.1
O=C(c1ccc(COc2c(F)c(F)cc(F)c2F)o1)N1CCN(c2ccc(Cl)cc2)CC1	10	-24	-28	-0.00045	0.83	0.44
O=C(NCC1COc2ccccc2O1)c1ccc(Cl)cc1 (centres undefined)	42	32	60*	-0.26	0.42	nt
Cc1ccccc1Nc1ncnc2c1cnn2-c1ccccc1	nt	38	34	-0.26	0.69	-1.5
Cc1cc(N2CCN(C(=O)c3ccco3)CC2)n2ncc(-c3ccccc3)c2n1	10	30	65*	-0.43	-0.35	-1.8
CCc1nc(NCCCN2CCOCC2)c2oc3ccccc3c2n1	nt	-9	-2	0.46	0.1	-0.01
COC(=O)c1c(NC(=O)CC2SCC(C(=O)OC)NC2=O)sc2c1CCCC2 (centres undefined)	-52	52*	0	-0.18	-0.18	nt
COC(=O)c1sc2nc(-c3ccco3)ccc2c1N	?	26	66*	1	-0.33	-3.2*
O=C(Nc1ccccn1)c1ccc(NC(=O)c2ccco2)cc1	nt	71*	60*	-0.14	1.2	-1.7
CCCCn1c(=NC(C)=O)c(C#N)cc2c(=O)n3cccc(C)c3nc21	nt	0	14	0.049	21*	-0.078
Cc1cc(N2CCN(C(=O)c3ccco3)CC2)n2ncnc2n1	nt	-27	-3	-0.087	0.23	0.61
COc1cccc2cc(C(=O)Nc3cccc(C)n3)c(=O)oc12	nt	58*	73*	-0.3	-0.44	-3.4
N#CCC(=O)N1CCn2c1nc1ccccc12	-6	-17	-15	-0.14	1.3	0.026
O=C(CSc1nnc(-c2csc3c2CCCC3)o1)Nc1ccccc1	18	-12	-7	0.035	0.0063	-2.3*
COC(=O)C1=C(NC(=O)c2ccc(C)c(C)c2)CCS1	nt	26	29	nt	nt	nt
